Compound activity (PubChem BioAssay)
APP 5'UTR act: activates APP 5'UTR luciferase reporter | SH-SY5Y APP 5'UTR luciferase reporter, luminescence; zero percent = DMSO vehicle wells | activation, % at 2 µM | 1% of 190,000 active | AID 1276;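 active = activation above a set limit, based on mean plus 3 SD of controls, cut at about 140% in these data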
FLuc act counter: firefly luciferase counter-screen for stimulation assays. activation factor at 10 µM. P08659. 200,000 tested, under 10 active. ATPlite luciferase biochemical, luminescence, 10 min; 0 = ATP-free wells, 1 = DMSO control;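 active = luciferase activation factor, scaled between plate controls, of at least 2 with compound at 10 µM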
Target sequence (P08659 whole entry, looked up): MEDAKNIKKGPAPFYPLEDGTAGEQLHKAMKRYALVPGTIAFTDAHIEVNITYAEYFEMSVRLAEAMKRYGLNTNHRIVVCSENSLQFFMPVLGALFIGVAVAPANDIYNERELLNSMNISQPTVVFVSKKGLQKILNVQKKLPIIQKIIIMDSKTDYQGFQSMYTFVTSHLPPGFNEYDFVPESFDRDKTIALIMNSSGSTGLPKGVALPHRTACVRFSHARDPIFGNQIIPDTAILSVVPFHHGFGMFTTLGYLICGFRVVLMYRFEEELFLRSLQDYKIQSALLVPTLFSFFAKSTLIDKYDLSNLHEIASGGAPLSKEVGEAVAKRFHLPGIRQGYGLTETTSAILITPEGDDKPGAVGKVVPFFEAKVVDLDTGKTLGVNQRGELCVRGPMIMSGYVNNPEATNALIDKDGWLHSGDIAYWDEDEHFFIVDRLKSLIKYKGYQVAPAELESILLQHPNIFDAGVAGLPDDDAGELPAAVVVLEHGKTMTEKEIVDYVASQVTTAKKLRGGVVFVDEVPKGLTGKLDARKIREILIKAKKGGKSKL
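System: Luciferase/luciferin detection reagent, cell-free biochemical luciferase assay | Medium: PBS buffer for ATP | Dosing: Test compounds dosed from 2 mM stocks in 100% DMSO | Timing: 10 min at ambient temperature | Signal: Luminescence measurement of luciferase light output | Evaluation: Luciferase activation, seen as luminescence increase over controls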
NF-kB neuron act: raises NF-kB expression in human neuronal cells | fold change at 12.5 µM | AID 1239 | NF-kB reporter expression; active compounds read high | 1.6% of 190,000 active; in the data active = fold change above about 3.3
FLuc inh counter: counter-screen for luciferase assay inhibitors: firefly luciferase inhibition. inhibition, % at 10 µM. P08659. ATPLite firefly luciferase biochemical luminescence, 10 min. 1.5% of 200,000 active;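 active = inhibition above about 50% when tested at 10 µM, limit read from the data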
STAT1 activator: increases IFN-gamma driven STAT1 reporter signal. NIH 3T3 STAT1-luciferase reporter, luminescence; 100% = IFN-gamma alone, no compound. activation (% of control), % at 5.5 µM. 2.6% of 200,000 active;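 active = activation above the screen-wide mean activation plus 3 SD, cut at about 130% in these data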;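 also: raw ratio to IFN-gamma control signal so 100% means no change and 0% no light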
STAT1 activ conf: STAT1 activation, confirmation assay. shares compounds with STAT1 activator. NIH 3T3 STAT1-luciferase reporter, IFN-gamma potentiation, luminescence; 100% = IFN-gamma EC80 alone, no compound. activation (% of control), % at 5.7 µM. 97% of 1,200 active. AID 1262;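 active = activation above a set limit carried over from the earlier primary STAT1 screen, cut at about 140% in these data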;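 also: simple ratio to median IFN-gamma plus DMSO wells so 0% means no light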
NFkB act STAT1ct: activates NF-kappaB, counter-screen to STAT1 activators. shares compounds with STAT1 activator. HEK293T NF-kB luciferase reporter, TNF-alpha stimulated, luminescence; 100% = TNF-alpha with vehicle only. activation (% of control), % at 5.7 µM. 43% of 1,200 active;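 active = activation above the mean of solvent-only control wells plus 3 SD, set per campaign, cut at about 130% in these data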;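 also: TNF-alpha given at a submaximal dose yielding about 80% of full reporter signal; values are well signal over median control so 100% means no change and 0% no light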
STAT3 act STAT1c: counter-screen for STAT1 activators: human STAT3 activation; shares compounds with STAT1 activator; activation (% of control), % at 5.7 µM; U3A cells STAT3-luciferase reporter, IL-6, luminescence; cells lack STAT1; 100 = IL-6 alone, no compound effect; AID 1316; 46% of 1,200 active;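 active = activation above the solvent-only control well mean plus 3 SD, set per plate batch, cut at about 110% in these data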;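 also: 0% = no luminescence and 100% = median IL-6 plus DMSO wells; higher means more STAT3 reporter activation so hits are non-selective activators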
Active calls of the source: *; . = not tested or not shown. Rows were chosen to be rich in hits. Some 4.1% of all compounds tested hit in one or more screens of this group.

SMILES | APP 5'UTR act | FLuc act counter | NF-kB neuron act | FLuc inh counter | STAT1 activator | STAT1 activ conf | NFkB act STAT1ct | STAT3 act STAT1c
Cc1cc(C(=O)NC2=NCCS2)cs1 | 73.6 | 0.7 | 2.61 | 34.6 | 126.0 | . | . | .
Cc1ccc2nc(NC(=O)c3ccc(-c4nc5ccccc5s4)s3)sc2c1 | -1.0 | 0.9 | 0.68 | 5.3 | 103.6 | . | . | .
O=C(NCCc1cn2ccccc2n1)C1CCCCC1 | 6.6 | 1.1 | 1.13 | -7.3 | 102.3 | . | . | .
Cc1cc(C(=O)N2CCN(S(=O)(=O)c3ccccc3F)CC2)c(C)o1 | -19.9 | 1 | 1.53 | -2.6 | 99.3 | . | . | .
Cc1oc(-c2ccc(-c3ccccc3)cc2)nc1CN(C)C1CCOC1 (stereo not drawn) | 79.2 | 0.7 | 2.34 | 25.5 | 165.3* | 191.6* | 144.0* | 116.7*
COc1ccc2c(=O)c(-c3ccc4c(c3)OCO4)coc2c1 | 192.4* | 0.3 | 4.34* | 65.5* | 163.9* | 217.5* | 96.9 | 79.8
Cc1nc(NC(=O)CSc2ccccc2N)sc1C | 16.1 | 1 | 1.42 | -4.2 | 109.7 | . | . | .
Cc1ccc(-c2nc(C#N)c(NCc3ccco3)o2)cc1 | 72.9 | 1 | 3.64* | 4.4 | 112.8 | . | . | .
COc1ccc(CNC(=O)/C(C#N)=C2\N=C(NC(=O)c3cccs3)c3ccccc32)cc1 | -5.0 | 1.1 | 0.47 | -5.9 | 105.8 | . | . | .
CN(Cc1nc(Cc2cccc(C(F)(F)F)c2)no1)C1CC(C)(C)NC(C)(C)C1 | -12.7 | 1.1 | 1 | -5.8 | 103.0 | . | . | .
CC(=O)Nc1ccc(N=Nc2ccccc2)cc1 | 111.3 | 0.8 | 5.31* | 15.2 | 152.2* | 187.5* | 131.4 | 107.2
O=[N+]([O-])c1ccc(-c2nc(=S)c3c(o2)CCCC3)cc1 | 16.3 | 1.1 | 1.26 | -5.7 | 93.2 | . | . | .
NNC(=O)c1cc(Br)cs1 | 3.4 | 1.1 | 1 | -9.1 | 106.7 | . | . | .
COc1ccc(C(C)(C)C)cc1NC(=O)Cn1cnnn1 | 24.6 | 1 | 1.07 | -3.1 | 102.6 | . | . | .
COc1ccccc1CCNC(=O)c1csc2c1CCCC2 | 2.6 | 1 | 1.46 | 1.8 | 110.8 | . | . | .
CC(=O)N1N=C(c2ccc(C)cc2)OC1c1ccc(C(C)C)cc1 (stereo not drawn) | 115.5 | 1 | 4.3* | -0.1 | 165.6* | 217.4* | 146.1* | 145.8*
Cc1nc2cc(NC(=O)N3c4ccccc4CC3C)ccc2n1C (stereo not drawn) | . | 0.1 | 4.02* | 86.0* | 151.2* | 217.9* | 132.1 | 132.2*
O=C(CCCc1ccccc1)N1CCc2ccccc21 | 70.1 | 0.5 | 7.68* | 51.8* | 180.1* | 221.3* | 136.6* | 115.4*
CC(=O)N1CCC(=NNC(=O)c2cccs2)CC1 | 116.7 | 1.1 | 1.12 | -7.5 | 159.5* | 118.9 | 109.4 | 104.5
CC(=O)c1sc(-c2ccccc2Cl)nc1C | -0.1 | 1 | 1.9 | -2.4 | 100.8 | . | . | .
CCOC(=O)c1cnc(SCC(=O)NCc2cccs2)nc1N | 9.8 | 1.1 | 1 | -5.2 | 94.3 | . | . | .
COc1ccc(NC(C)=O)c(C)c1 | 3.8 | 1.1 | 1.05 | -6.5 | 97.7 | . | . | .
COc1ccc(-c2nn(-c3ccccc3)cc2CO)cc1OC | 17.1 | 1 | 0.94 | 3.8 | 98.0 | . | . | .
COc1cc(C)c(NC(=S)NCCCN2CCOCC2)cc1OC | 20.6 | 1.1 | 1.2 | -7.0 | 102.7 | . | . | .
CC(=O)Nc1ccc(C(=O)N(C)C(C(=O)Nc2ccccc2)c2ccccn2)cc1 (stereo not drawn) | -11.6 | 1.1 | 1 | -5.7 | 95.5 | . | . | .
SMILES | APP 5'UTR act | FLuc act counter | NF-kB neuron act | FLuc inh counter | STAT1 activator | STAT1 activ conf | NFkB act STAT1ct | STAT3 act STAT1c
O=C(Nc1ccc(-c2noc(-c3cccs3)n2)cc1)c1cccnc1 | 110.4 | 1 | 3.84* | 4.1 | 156.6* | 196.9* | 136.0* | 109.3
O=C(N/N=C\c1ccc(Cl)cc1)c1sccc1-n1cccc1 | 2.8 | 1 | 1.46 | -4.6 | 113.6 | . | . | .
Cc1ccc(/C=N/NC(=O)c2ccccn2)s1 | 122.1 | 0.3 | 2.71 | 75.0* | 154.5* | 162.9* | 114.6 | 95.8
COc1cc(CNCCN(C)C)c(Br)cc1OC1CCCC1 | -14.2 | 1 | 1.02 | -1.9 | 96.8 | . | . | .
C#CC(CC)(CC)NC(=O)NC1CCCCC1 | 9.1 | 1 | 1.05 | -1.8 | 100.1 | . | . | .
CCOc1ccc(NC(=O)c2ccco2)c([N+](=O)[O-])c1 | 98.6 | 0.7 | 6.02* | 30.2 | 164.2* | 190.9* | 136.0* | 110.0
C=CCNc1nc(-c2ccc(Cl)cc2)cs1 | 165.8* | 0.6 | 7.48* | 41.5 | 182.0* | 214.6* | 140.5* | 98.6
O=C(Nc1ccc(N2CCN(C(=O)c3ccccc3)CC2)cc1)c1ccc([N+](=O)[O-])o1 | -94.3 | 1 | 0.22 | -0.8 | 172.8* | 91.8 | 105.3 | 92.9
CCCCOc1ccc(N2C(=O)CC(NCc3ccncc3)C2=O)cc1 (stereo not drawn) | -24.8 | 1 | 1.07 | 3.8 | 100.9 | . | . | .
O=C(OCc1csc(-c2ccccc2)n1)c1cccs1 | 16.9 | 0.6 | 3.02 | 44.3 | 152.4* | 181.0* | 119.8 | 108.3
CC(C)(C)NC(=O)CSC(=Nc1cccc(F)c1)NC#N | 7.2 | 1 | 0.61 | -3.8 | 99.9 | . | . | .
COC(=O)c1ccccc1NC(=S)N(Cc1ccc2c(c1)OCO2)Cc1cc2cc(OC)ccc2[nH]c1=O | 1.8 | 1.1 | 0.35 | -6.7 | 101.0 | . | . | .
Cc1cccc(NC(=O)c2ccc(S(=O)(=O)N(C)C)cc2)n1 | 10.8 | 1 | 1.33 | 3.8 | 108.4 | . | . | .
O=c1/c(=C\c2ccc3c(c2)OCO3)sc2n1CCCN=2 | 94.4 | 0.5 | 4.65* | 46.2 | 154.4* | 200.5* | 138.8* | 106.5
COc1ccc(N2CCN(C(=O)Cn3c(=O)[nH]c4ccccc4c3=O)CC2)cc1 | -16.1 | 1 | 1.22 | 1.3 | 99.9 | . | . | .
COc1ccc(CCNC(=O)c2ccn[nH]2)cc1OC | -3.6 | 1 | 0.98 | 0.1 | 96.8 | . | . | .
CC(C)(C)N=C1NN=C(c2cc3ccccc3o2)CS1 | 130.6 | 0.6 | 0.46 | 39.4 | 169.3* | 207.2* | 129.2 | 107.0
COc1ccc(CCN(CC(=O)NC2CCCC2)C(=O)Cn2nnc(-c3ccc(C)o3)n2)cc1OC | -9.3 | 1 | 0.91 | -4.0 | 97.6 | . | . | .
Nc1cc2nn(-c3ccccc3)nc2cc1Cl | 198.6* | 0.5 | 4.4* | 49.1 | 165.9* | 238.1* | 132.5 | 150.9*
